Bioassay records from PubChem BioAssay.
NOD2-RIPK2 inh: NOD2-RIPK2 protein interaction inhibition | 360,000 compounds, 0.38% hits | AID 624267 | inhibition, % at 4.98 µM | CHO BLA complementation NOD2-RIPK2, CCF4 ratio; in the data active means inhibition above about 21%;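 further: 0% = vehicle only and 100% = reference blocker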
Target sequence (O43353 whole entry, looked up): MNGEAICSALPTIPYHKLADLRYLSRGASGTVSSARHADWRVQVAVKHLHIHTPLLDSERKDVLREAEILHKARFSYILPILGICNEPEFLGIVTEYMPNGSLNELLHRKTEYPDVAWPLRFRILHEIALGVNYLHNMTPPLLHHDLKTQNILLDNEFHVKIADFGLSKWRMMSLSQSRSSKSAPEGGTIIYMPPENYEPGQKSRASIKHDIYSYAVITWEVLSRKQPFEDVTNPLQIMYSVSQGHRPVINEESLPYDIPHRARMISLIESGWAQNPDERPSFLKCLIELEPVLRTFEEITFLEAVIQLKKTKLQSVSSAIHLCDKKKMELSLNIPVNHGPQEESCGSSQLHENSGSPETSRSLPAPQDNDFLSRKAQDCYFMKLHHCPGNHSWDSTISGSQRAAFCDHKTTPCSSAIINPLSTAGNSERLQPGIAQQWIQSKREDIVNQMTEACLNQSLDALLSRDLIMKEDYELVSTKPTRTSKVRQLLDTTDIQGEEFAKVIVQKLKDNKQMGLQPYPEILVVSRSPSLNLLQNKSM
TLR9-MyD88 block: TLR9-MyD88 interaction inhibition; CHO BLA complementation TLR9-MyD88, CCF4 FRET ratio; inhibition, % at 4.98 µM; 340,000 compounds, 0.21% hits; AID 504734;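 active means inhibition above the mean over all tested compounds plus 3 SD, cut at about 21% in these data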;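 further: 0% = DMSO only wells and 100% = clavulanate BLA inhibitor control wells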
CHOP inh: blocks CHOP induction under ER stress. CHO-K1 CHOP-promoter luciferase, tunicamycin-induced, 15-18 h. inhibition, % at 10 µM. 220,000 compounds, 3.8% hits;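 active means compounds that reduced the stress-induced luciferase reporter signal by more than about 70% of percent inhibition, limit read from the data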;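 further: 0% = tunicamycin plus vehicle and 100% = wells without tunicamycin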
TLR4 MyD88 comp: inhibitors of human TLR4-MyD88 binding. HeLa CL3-4 TLR4/MyD88 BLA complementation, FRET ratio. 200,000 compounds, 0.18% hits. O00206+Q99836. inhibition, % at 8.4 µM; in the data active means inhibition above about 25%;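 further: 0% = vehicle and 100% = reference inhibitor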
UPR XBP1 act: adaptive UPR (XBP1) activation | activation, % at 20 µM | 330,000 compounds, 0.33% hits | AID 463104 | CHO-XBP1 luciferase reporter, IRE1-XBP1 UPR activation, luminescence; percent of tunicamycin response, DMSO as zero;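 active means versus positive control, 20 µM dose yields 30% or more activation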;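 further: 100% = tunicamycin at 10 µg/mL and 0% = DMSO only wells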
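Material – CHO cell line with stable XBP1 luciferase reporter · Buffer or medium – F12 plus 10% FBS · Compound – single point, 20 µM final compound, 1% DMSO · Schedule – 16-18 h cell attachment at 37 °C, then 6 h compound exposure · Signal – Steady-Glo luminescence read · Benchmarks – high control tunicamycin 10 µg/mL final, low control DMSO vehicle only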
UPR CHOP act: activators of apoptotic arm of unfolded protein response (CHOP). CHO-CHOP luciferase reporter, UPR activation, luminescence; percent of tunicamycin response over DMSO baseline. activation, % at 10 µM. 330,000 compounds, 0.34% hits;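 active means at 10 µM dose, activation of 40% or more, normalized to positive control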;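 further: 100% = tunicamycin at 10 µg/mL and 0% = DMSO alone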
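Material: CHO-CHOP cells, stable luciferase reporter of PERK-eIF2a-CHOP signalling; quantity: 500 reporter cells seeded per well; buffer or medium: F12 medium containing 10% fetal bovine serum; compound: one dose, 10 µM in 0.5% DMSO; incubation: 6 h compound treatment, 37 °C; measured by: Steady-Glo luciferase luminescence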
NOD2-RIPK2 conf: NOD2-RIPK2 interaction inhibition confirmed | shares compounds with NOD2-RIPK2 inh | 1,200 compounds, 70% hits | inhibition, % at 4.98 µM | CHO cells, NOD2-RIPK2 BLA complementation, CCF4 FRET;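 active means mean inhibition across replicates above a set limit taken from the earlier primary screen, cut at about 21% in these data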;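 further: 0% = DMSO-only wells and the high end = clavulanate BLA-blocked wells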
NOD2 BLA counter: NOD2-RIPK2 counterscreen BLA reporter activity | shares compounds with NOD2-RIPK2 inh | CHO BLA reporter, CCF4 FRET ratio | inhibition, % at 4.98 µM | 1,200 compounds, 57% hits | AID 624371;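 active means mean inhibition above the low-control mean inhibition plus three low-control SD, cut at about 11% in these data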;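 further: 0% = DMSO only wells and 100% = clavulanate high control wells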
The depositor's hits bear a star. The full list was thinned out, with hits kept by preference.

`COc1ccc2c(c1)c(=O)oc1cc3oc(C)c(C)c3cc12` gave CHOP inh 20.8 and TLR4 MyD88 comp -8.7.
`O=C(NCc1cccnc1)/C(=C\c1ccc(-c2ccc(Cl)c(Cl)c2)o1)S(=O)(=O)c1ccccc1` gave NOD2-RIPK2 inh 40.7*, TLR9-MyD88 block 8.9, CHOP inh 110.5*, TLR4 MyD88 comp 15.3, NOD2-RIPK2 conf 41.8* and NOD2 BLA counter -1.5.
`O=C(COC(=O)c1ccccc1Br)NC(=O)NCc1ccccc1` gave NOD2-RIPK2 inh 1.3, TLR9-MyD88 block 14.4, UPR XBP1 act 1.1 and UPR CHOP act -0.3.
O=C(Cc1ccc(Br)c2ccccc12)N/N=C/c1ccccn1 was read as NOD2-RIPK2 inh 5.2, TLR9-MyD88 block 2.8, CHOP inh 17.6, TLR4 MyD88 comp -1.0, UPR XBP1 act -0.1 and UPR CHOP act -2.2.
For COc1ccc(N2CCN(CC(=O)Nc3ccc(C)cc3Br)CC2)cc1 the results were NOD2-RIPK2 inh 25.8*, TLR9-MyD88 block -8.1, NOD2-RIPK2 conf -6.9 and NOD2 BLA counter -6.6.
For CCOc1ccc(-c2cc(N)n(S(=O)(=O)c3cccc4nsnc34)n2)cc1 the results were NOD2-RIPK2 inh 21.6*, TLR9-MyD88 block -0.8, CHOP inh 32.2, UPR XBP1 act 0.2, UPR CHOP act -0.4, NOD2-RIPK2 conf -5.1 and NOD2 BLA counter -5.4.
CCCCCCCCN1C(=O)[C@H](CC(=O)NCC2CCCCC2)C[C@@]2(C(=O)OC)CCCCC=C12 was read as NOD2-RIPK2 inh -8.4.
Screening COc1ccc(N2CCN(c3oc(COc4ccccc4)nc3C#N)CC2)cc1 returned NOD2-RIPK2 inh -3.2, TLR9-MyD88 block 4.6, CHOP inh 35.4, TLR4 MyD88 comp -8.0, UPR XBP1 act -2.8 and UPR CHOP act 0.7.
`CC1OC(=O)c2cc3ccccc3nc21` (configuration not stated) gave NOD2-RIPK2 inh 4.7 and TLR9-MyD88 block 1.9.
Screening COc1cccc(C2CC(=O)Nc3cc4c(cc32)CCC4)c1 (configuration not stated) returned NOD2-RIPK2 inh -3.0, TLR9-MyD88 block -4.8, CHOP inh 45.8, TLR4 MyD88 comp 12.7, UPR XBP1 act 1.4 and UPR CHOP act -1.0.
`CN(Cc1ccccc1)C(=O)c1cccc(NC(=O)Cc2ccc(NC(=O)C3CCCN(C(=O)C4CC4)C3)cc2)c1` (configuration not stated) gave NOD2-RIPK2 inh -1.0 and TLR9-MyD88 block -0.4.
Screening Cc1cc(C)cc(C(O)c2ncc(-c3cccc(F)c3)[nH]2)c1 (configuration not stated) returned NOD2-RIPK2 inh -10.9.
`CCN(CC)c1ccc2c(C)c(-c3ccc(N)cc3)c(=O)oc2c1` gave NOD2-RIPK2 inh 27.3*, TLR9-MyD88 block 12.3, CHOP inh 16.3, TLR4 MyD88 comp 14.9, UPR XBP1 act 4.1, UPR CHOP act 3.4, NOD2-RIPK2 conf 23.6* and NOD2 BLA counter 32.7*.
`COc1ccccc1OCCn1cc(/C=C(\C#N)C(=O)NCc2cccs2)c2ccccc21` gave NOD2-RIPK2 inh 28.8*, TLR9-MyD88 block -0.1, CHOP inh 45.3, TLR4 MyD88 comp 8.3, UPR XBP1 act -1.8, UPR CHOP act -2.3, NOD2-RIPK2 conf -8.3 and NOD2 BLA counter -0.2.
`COc1ccc(CCNC(=O)C/C(C)=N/NC(=O)c2ccc([N+](=O)[O-])cc2Cl)cc1OC` gave NOD2-RIPK2 inh 45.9*, TLR9-MyD88 block -4.5, UPR XBP1 act -5.4, UPR CHOP act 1.7, NOD2-RIPK2 conf -4.0 and NOD2 BLA counter -2.2.
`Cc1cc(C)n(CCC(=O)N/N=C/c2ccc(O)cc2)n1` gave NOD2-RIPK2 inh 4.1, TLR9-MyD88 block -5.9, CHOP inh 3.6, TLR4 MyD88 comp 3.4, UPR XBP1 act -2.0 and UPR CHOP act 1.2.
For CCOc1ccccc1C(=O)Oc1cc(C)[nH]c(=O)c1[N+](=O)[O-] the results were NOD2-RIPK2 inh 97.0*, TLR9-MyD88 block 7.7, UPR XBP1 act -1.0, UPR CHOP act 0.5, NOD2-RIPK2 conf 1.2 and NOD2 BLA counter -0.8.
Screening COc1ccc(NC(=O)C(c2ccc(C(F)(F)F)cc2)n2c(=O)c(-c3cc4ccccc4[nH]3)nc3ccccc32)cc1 (configuration not stated) returned NOD2-RIPK2 inh 41.1*, NOD2-RIPK2 conf 38.0* and NOD2 BLA counter 63.8*.
`Cc1ccc2c(c1)C(=O)C(=O)N2CC1COc2ccccc2O1` (configuration not stated) gave NOD2-RIPK2 inh 24.2*, TLR9-MyD88 block 6.2, UPR XBP1 act 13.3, UPR CHOP act 1.0, NOD2-RIPK2 conf 12.1 and NOD2 BLA counter -4.5.
Screening COc1ccccc1S(=O)(=O)N(C)C[C@H]1Oc2ncc(Br)cc2C(=O)N([C@H](C)CO)C[C@H]1C returned NOD2-RIPK2 inh -6.8 and TLR9-MyD88 block 2.3.
`CN(C)c1cc(Nc2ccc(O)cc2)c([N+](=O)[O-])c2nonc12` gave NOD2-RIPK2 inh -1.2, TLR9-MyD88 block -5.2, CHOP inh 5.2, UPR XBP1 act 5.6 and UPR CHOP act 0.4.
C[C@H](CO)N1C[C@H](C)[C@@H](CN(C)C(=O)CN2CCOCC2)Oc2cc(Br)ccc2S1(=O)=O was read as NOD2-RIPK2 inh -8.2 and TLR9-MyD88 block -8.0.
For O=C(NCc1ccc(Cl)cc1)c1cccc2c1C(=O)N(CC1CCCO1)C2 (configuration not stated) the results were NOD2-RIPK2 inh 38.9*, TLR9-MyD88 block -5.8, UPR XBP1 act -4.0, UPR CHOP act 0.1, NOD2-RIPK2 conf 3.2 and NOD2 BLA counter -1.5.
Screening CN(C)c1ccc(C=Cc2nccc3ccccc23)cc1 returned NOD2-RIPK2 inh 75.3*, NOD2-RIPK2 conf 36.8* and NOD2 BLA counter 46.2*.
CCOC(=O)C1=CCN(S(=O)(=O)c2ccccc2C)C1c1cccc(F)c1 (configuration not stated) was read as NOD2-RIPK2 inh -4.4.
COc1ccc(C=NNc2ccc([N+](=O)[O-])cc2S(=O)(=O)Nc2ccccc2C(=O)O)cc1OC was read as NOD2-RIPK2 inh 27.0*, TLR9-MyD88 block 8.6, UPR XBP1 act -2.1, UPR CHOP act -0.5, NOD2-RIPK2 conf 36.1* and NOD2 BLA counter 35.7*.
For CCc1ccc(NC(=O)Cn2c(=O)c3cccn3c3ccccc32)cc1 the results were NOD2-RIPK2 inh 22.2*, TLR9-MyD88 block -2.0, UPR XBP1 act 2.7, UPR CHOP act 0.8, NOD2-RIPK2 conf 10.6 and NOD2 BLA counter -2.2.
